Measured values of several laboratories.
PDE4D: 3',5'-cyclic-AMP phosphodiesterase 4D (PDE4D, Homo sapiens, UniProt Q08499)
MTNR1B: Melatonin receptor type 1B (MTNR1B, Homo sapiens, UniProt P49286)

c1ccc(C(NCCNC(c2ccccc2)c2ccccc2)c2ccccc2)cc1
inhibition (Phospholipase A2, major isoenzyme (PLA2G1B, Sus scrofa, UniProt P00592); cell-free assay, inhibitor; 10 µM): 4%

Nc1ncc(-c2nc(N3CCOCC3)nc(N3CCOCC3)n2)c(C(F)F)n1
remaining activity (PDE4D; enzyme activity, inhibitor; 10 µM): 75%

CCN(CC)CCCC[C@H](NC(=O)[C@H](CC(C)C)NC(=O)[C@H](C)NC(=O)[C@H](Cc1ccccc1)NC(=O)c1ccc(C(C)(C)C)cc1)C(=O)N[C@@H](CO)C(=O)OC
ΔTm (Bromodomain adjacent to zinc finger domain protein 1A (BAZ1A, Homo sapiens, UniProt Q9NRL2); thermal stability, DSF; 25 µM): -1.44 °C

COc1cc(O)ccc1/C=C/C(=O)c1ccc(O)cc1
inhibition (PDE4D; enzyme activity, inhibitor, radiometric; 5 µM): -1.92%

COc1ccc2[nH]cc(CCNC(=O)CI)c2c1
Emax (MTNR1B; β-arrestin recruitment, agonist; MT2; 90 min): 92%

O=C(O)c1cc(O)c2c(c1)C(=O)c1cccc(O)c1C2=O
inhibition (PDE4D; enzyme activity, inhibitor, radiometric; 50 µM): 9.01%

Cc1nn(C)cc1-c1nc2c(N3CCN(Cc4ccc(Cl)cc4)CC3)c(Cl)cnc2[nH]1
remaining binding (Calcium/calmodulin-dependent protein kinase type 1G (CAMK1G, Homo sapiens, UniProt Q96NX5); binding, competition with immobilised ligand; 1 µM): 100%

O=C(O)c1ccccc1O
inhibition (PDE4D; enzyme activity, inhibitor, radiometric; 50 µM): 3.34%

CC[C@H](C)[C@@H]1NC(=O)[C@@H]2CSSC[C@H](NC(=O)[C@@H](NC(=O)CN)[C@@H](C)O)C(=O)N[C@@H](CC(N)=O)C(=O)N[C@@H]([C@@H](C)O)C(=O)N3CCC[C@H]3C(=O)NCC(=O)N[C@H]3CSSC[C@H](NC(=O)[C@H](CCSC)NC(=O)[C@H](CC(C)C)NC(=O)[C@H](CCCNC(=N)N)NC(=O)CNC(=O)CNC(=O)[C@H](CC(=O)O)NC1=O)C(=O)NCC(=O)N[C@@H](CCC(=O)O)C(=O)N[C@@H]([C@@H](C)O)C(=O)N[C@H](C(=O)N[C@H](C(=O)NCC(=O)O)C(C)C)CSSC[C@H](NC(=O)[C@H]([C@@H](C)O)NC3=O)C(=O)N[C@@H](CO)C(=O)N[C@@H](Cc1c[nH]c3ccccc13)C(=O)N1CCC[C@H]1C(=O)N[C@@H](C(C)C)C(=O)N2
koff (Prothrombin (F2, Homo sapiens, UniProt P00734); binding, SPR): ~0.001 s⁻¹

CC1(C)[C@@H](O)CC[C@]2(C)[C@H]3C(=O)C=C4[C@@H]5C[C@@](C)(C(=O)O)CC[C@]5(C)CC[C@@]4(C)[C@]3(C)CC[C@@H]12
inhibition (PDE4D; enzyme activity, inhibitor, radiometric; 50 µM): 42.4%

COc1ccc2cccc(C(CO)CNC(=O)CF)c2c1 (stereo not drawn)
Emax (MTNR1B; GTPγS binding, agonist, radiometric; cell membranes): 99%

COc1ncccc1-c1cnn2ccc(N3CCN(C(=O)OC(C)C)CC3)nc12
remaining binding (Mitogen-activated protein kinase 7 (MAPK7, Homo sapiens, UniProt Q13164); binding, competition with immobilised ligand; 1 µM): 100%
